# Assay outcomes as filed in PubChem.
# APJ agonist = agonists of human APJ apelin receptor; P35414; CHO-K1 APJ PathHunter beta-arrestin, luminescence; 0% DMSO wells, 100% apelin; activation, % at 20 µM; actives 0.11% (n = 330,000);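 active = activation more than six SD over the plate average, tested at 20 µM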;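 note: 0% = DMSO alone and 100% = apelin-13 at 10 nM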
#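 Incubation: overnight seeding, 90 min compound at 25 °C, 1 h detection; test system: PathHunter CHO-K1 APJ (AGTRL-1) beta-arrestin reporter cells; amount: 1000 cells/well; doses: one dose, 20 µM compound, 1% DMSO; measured by: beta-gal luminescence; measure: agonist-driven arrestin binding to APJ; benchmarks: negative DMSO alone, positive Apelin-13 at 10 nM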
# EBI2 block = antagonists of human EBI2 receptor; P32249; EBI2 beta-arrestin recruitment, luminescence, 7a,25-OHC stimulated; inhibition, % at 5 µM; actives 0.81% (n = 360,000); AID 651636; in the data active = inhibition above about 38%;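 note: enzyme fragment complementation signal reports receptor beta-arrestin coupling in cells; 0% = agonist plus DMSO wells and 100% = wells without agonist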
# Target sequence (P32249 whole entry, looked up, the tested form may be a part): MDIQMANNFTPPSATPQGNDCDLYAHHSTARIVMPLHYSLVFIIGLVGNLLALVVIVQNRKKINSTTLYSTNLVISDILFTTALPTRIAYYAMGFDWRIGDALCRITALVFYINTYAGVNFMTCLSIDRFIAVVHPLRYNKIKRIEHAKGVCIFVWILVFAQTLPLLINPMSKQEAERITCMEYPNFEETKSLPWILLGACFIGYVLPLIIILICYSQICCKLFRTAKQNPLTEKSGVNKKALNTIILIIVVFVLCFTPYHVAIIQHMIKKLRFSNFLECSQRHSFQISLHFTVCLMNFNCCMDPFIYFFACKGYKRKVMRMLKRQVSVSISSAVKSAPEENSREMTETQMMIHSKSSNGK
# CCR6 antagonist = blocks CCL20-driven beta-arrestin recruitment at human CCR6 | CHO-K1 CCR6 PathHunter beta-arrestin, luminescence, CCL20-stimulated | actives 0.49% (n = 340,000) | inhibition, % at 20 µM | P51684 | AID 493098;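 active = compounds whose inhibition of the agonist-driven luminescence signal at 20 µM reaches about 50%, limit read from the data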;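 note: cells stimulated with CCL20 at 14 nM final; plate controls were DMSO with CCL20 for no effect and DMSO without agonist for full effect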
# APJ antag = APJ receptor antagonism; P35414; CHO-K1 APJ beta-arrestin complementation, luminescence; inhibition, % at 20 µM; actives 0.32% (n = 330,000);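 active = inhibition above about 40% at 20 µM, limit read from the data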;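 note: cells challenged with 10 nM apelin-13 agonist together with compound; plate controls were apelin-13 plus DMSO wells for no effect and DMSO wells lacking apelin-13 for full effect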
# CXCR6 block = blocks human CXCR6 beta-arrestin recruitment; inhibition, % at 20 µM; CHO-K1 PathHunter CXCR6 beta-arrestin, luminescence; actives 0.36% (n = 360,000); O00574; in the data active = inhibition above about 34%, passing the limit was not always enough;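 note: antagonist mode with CXCL16 agonist at 10 nM final; 0% = 10 nM CXCL16 with DMSO and 100% = unstimulated wells without agonist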
# EBI2 antag conf = EBI2 (human) antagonism, single concentration confirmation. shares compounds with EBI2 block. EBI2 beta-arrestin luminescence, 7a,25-OHC antagonism. inhibition, % at 5 µM. actives 29% (n = 2,400);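 active = inhibition of at least 50%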
# EBI2 agonist = activates EBI2, counter-screen for EBI2 antagonists; shares compounds with EBI2 block; EBI2-expressing cells, agonist mode, luminescence, 60 min; 0% vehicle, 100% 7α,25-dihydroxycholesterol control; activation, % at 5 µM; 2,400 tested, under 10 active;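 active = activation of at least 50%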
# bGal counter = beta-galactosidase inhibition counter-screen; shares compounds with EBI2 block; actives 1% (n = 2,400); inhibition, % at 5 µM; purified beta-galactosidase, luminescent Galacton Star, 15 min;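 active = replicate-average signal at least 3 plate SD below neutral wells, shown as high inhibition, flagging enzyme-inhibiting false positives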;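 note: 0% = DMSO wells with enzyme and 100% = wells lacking enzyme; higher means stronger loss of beta-gal luminescence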
# * hit, by the source's call; . = no result shown. The list is not random: actives were taken first. Their share in the collection is about 1.5%.
SMILES,APJ agonist,EBI2 block,CCR6 antagonist,APJ antag,CXCR6 block,EBI2 antag conf,EBI2 agonist,bGal counter
Cc1ccc(OCC(=O)N2CCN(C(=O)c3ccc([N+](=O)[O-])cc3)CC2)cc1,-3,83*,-1,4,-5,58*,-2,-10
CC(C)c1ccc(N2C(=O)CC(Sc3ncn[nH]3)C2=O)cc1 (configuration not stated),4,-17,0,13,-3,.,.,.
COc1cc2nc(CN3CCC(Cc4ccccc4)CC3)[nH]c(=O)c2cc1OC,-5,46*,14,-7,4,24,1,0
Cc1ccc(OCCNC(=O)Cc2ccc(F)cc2)cc1,-4,50*,6,11,0,44,1,5
C=CCNC(=O)/C(C#N)=C/c1ccc(OS(=O)(=O)c2ccc(C)cc2)c(OC)c1,.,52*,-3,.,4,76*,2,4
COc1cc(-c2nc(-c3ccccc3)c(-c3cccs3)[nH]2)cc(OC)c1OC,-3,45*,7,2,18,16,2,4
COc1ccc(S(=O)(=O)N2CCN(C(=O)NCc3ccc(C)cc3)CC2)cc1,-1,77*,2,10,5,60*,2,0
CCC(=O)N1CCN(c2ccc(NC(=O)c3cc4ccccc4o3)cc2Cl)CC1,23,-25,-4,-17,-5,.,.,.
COc1c(C)cc(C(O)c2ncc(-c3ccccc3)[nH]2)cc1C (configuration not stated),.,7,.,.,-9,.,.,.
COc1ccc(C(=O)N2CCN(c3ccc(C)cc3C)CC2)cc1OC,-3,78*,8,-58,1,53*,1,9
CC(C)(C)OC(=O)N(CCc1ccccc1)Cc1ccccc1OCc1cccc(NC(=O)/C=C/c2ccccc2)c1,.,20,13,.,-2,.,.,.
CC1(C(=O)NCc2cccnc2)CCN1C(=O)c1cccc(F)c1 (configuration not stated),.,-11,.,.,-12,.,.,.
Cc1ccccc1-c1csc(C(O)c2ccccc2)n1 (configuration not stated),.,4,.,.,1,.,.,.
Cc1ccc(OCC(=O)NNC(=O)CSc2nnc(-c3ccc(C)cc3)n2C)cc1,-4,75*,2,3,-2,40,-1,3
Cc1onc(-c2c(Cl)cccc2Cl)c1C(=O)c1c[nH]c(C(=O)NCCCN2CCOCC2)c1,0,-5,4,9,2,.,.,.
COc1cccc(-c2cc(C(=O)N3CCN(Cc4ccccc4)CC3)no2)c1,-6,51*,-8,-12,-1,29,0,-8
CCCNC(=O)N[C@H]1CC[C@@H](CCn2cc(-c3cccc(F)c3)nn2)O[C@@H]1CO,.,-1,.,.,.,.,.,.
CC1=C(C(=O)N(C(C)C)C(C)C)CC(CC(=O)NCC2CCCCC2)C(=O)N1Cc1ccc(C(C)(C)C)cc1 (configuration not stated),.,16,.,.,29,.,.,.
CCN1CCN(C(=O)c2cc3ccc(OC)cc3[nH]2)CC1,-2,24,1,7,1,.,.,.
COc1ccc(C(=O)CC(=O)C(=O)Nc2ccc(OC)c(Cl)c2)cc1,-2,-8,15,9,9,.,.,.
CCCCn1nnnc1C(c1ccccc1)N1CCN(c2cccc(C)c2C)CC1 (configuration not stated),.,14,.,.,16,.,.,.
COc1cccc2cc(C(=O)N3CCN(c4ccc(C)cc4C)CC3)c(=O)oc12,3,47*,-14,14,0,33,1,8
COc1ccc(N(CC(=O)NCCSc2ccc(C)cc2)S(=O)(=O)c2ccccc2)c(OC)c1,5,81*,1,5,1,47,1,2
O=C(COc1ccccc1Cl)N1CCN(c2ccc([N+](=O)[O-])c(N3CCCCC3)c2)CC1,-3,23,15,16,8,.,.,.
CC(=O)Nc1ccc(NCCc2cccs2)cc1,.,4,.,.,-8,.,.,.
SMILES,APJ agonist,EBI2 block,CCR6 antagonist,APJ antag,CXCR6 block,EBI2 antag conf,EBI2 agonist,bGal counter
COC(=O)[C@]12CCCCC=C1N(CCC1=CCCCC1)C(=O)[C@H](CC(=O)N1CCCC1)C2,.,4,.,.,4,.,.,.
COc1ccc(C(=O)c2sc3nc(-c4ccccc4)ccc3c2N)cc1,0,11,-17,8,-4,.,.,.
Cc1cc(C)c(S(=O)(=O)N2CCN(C(=O)c3cc4ccccc4o3)CC2)c(C)c1,-1,90*,3,10,2,83*,3,7
Cc1ccc(NC(=O)c2ccc(-c3cc(Cl)ccc3Cl)o2)c(C)c1,.,18,.,.,1,.,.,.
CC(C)(C)n1nnnc1C(CCc1ccccc1)N1CCN(C/C=C/c2ccccc2)CC1 (configuration not stated),.,29,.,.,6,.,.,.
CCOc1ccc(NC(=O)N2CCC(c3ccc(C)cc3)C2)cc1 (configuration not stated),-2,81*,11,32,-4,55*,0,3
CC1(C)C2CCC1(C)C(NC(=O)/C=C/c1ccccc1)C2 (configuration not stated),-2,46*,10,-1,-1,43,0,2
COc1ccc(C(=O)CN2CC(C)SC2=Nc2ccc(Cl)cc2)cc1 (configuration not stated),0,44*,24,18,0,27,0,5
Fc1cccc(NC(=S)NNc2ccccc2)c1,1,-9,16,-16,7,.,.,.
CCOc1ccc(-c2nc(N)ncc2-c2ccc(OC)cc2)c(O)c1,1,69*,10,-11,-1,35,0,-11
Cc1cc(C)c2oc(C(=O)N3CCN(C)CC3)cc(=O)c2c1,-1,-1,17,-7,-1,.,.,.
CCOc1ccccc1N(C(=O)c1snc(C(N)=O)c1N)C(C(=O)NC1CCCC1)c1ccco1 (configuration not stated),-1,7,9,13,7,.,.,.
CC1CC(=O)C2=C(C1)Nc1ccccc1N=C2 (configuration not stated),-2,-2,4,21,-9,.,.,.
O=C(NNc1ccc([N+](=O)[O-])cc1)c1ccco1,7,-1,30,-9,14,.,.,.
COc1ccc(NCC(O)COc2ccc(C(C)(C)C)cc2)cc1 (configuration not stated),-2,70*,-3,-16,-6,52*,-1,5
COC(=O)C1CCN(C(=O)COC(=O)c2ccc(=O)n(Cc3ccccc3)n2)CC1,3,1,13,-46,-12,.,.,.
O=C(NCc1ccccc1)c1cc(=O)nc2sc(-c3ccccc3)nn12,.,44*,13,.,0,26,-1,-9
